Assay results reported in ChEMBL document CHEMBL1145425, “Antitumor agents 259. Design, syntheses, and structure-activity relationship study of desmosdumotin C analogs” (2007).
Values after ≈ are worked out from the molar mass of the structure shown.

Legend:
Type in all cases: functional
A-431 = experiment: Cytotoxicity against human A431 cells; conditions: read-out: ED50 (the source's name)
Outline: (§1)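 Sulforhodamine B growth assay. Lines kept in RPMI-1640 with 25 mM HEPES, 0.25% sodium bicarbonate, 10% FBS and kanamycin. Trypsinized cells seeded at 1500–7500 per well, with compound added from DMSO-diluted stock. After 3 days, attached cells fixed with cold 50% TCA, stained with 0.4% SRB, dye solubilized, absorbance read at 562 nm. ED50 is 50% growth reduction, averaged over at least three independent determinations.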

HUVEC [1] = experiment: Antiangiogenesis activity against HUVEC; conditions: Homo sapiens, read-out: ED50 (the source's name)
Outline: (§2)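 HUVEC seeded at 1.5×10^3 per well in EGM-2; after 24 h (day zero) compound added in EGM-2 at 2× the desired concentration. Day-zero plate stained with crystal violet. Remaining plates kept 72 h at 37 °C, then stained with 0.5% crystal violet in 20% MeOH. Dye eluted with 1:1 EtOH:0.1 M sodium citrate and read at 540 nm. Run per the NCI Angiogenesis Resource Center protocol.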

KB [2] = experiment: Cytotoxicity against human KB cells; conditions: read-out: ED50 (the source's name); outline: as §1
HUVEC [3] = experiment: Cytotoxicity against HUVEC; conditions: Homo sapiens, read-out: ED50 (the source's name); outline: as §2
KB [4] = experiment: Cytotoxicity against human vincristine-resistant KB cells; conditions: read-out: ED50 (the source's name); outline: as §1
A549 = experiment: Cytotoxicity against human A549 cells; conditions: read-out: ED50 (the source's name); outline: as §1
HCT-8 = experiment: Cytotoxicity against human HCT8 cells; conditions: read-out: ED50 (the source's name); outline: as §1
PC-3 = experiment: Cytotoxicity against human PC3 cells; conditions: read-out: ED50 (the source's name); outline: as §1
1A9 = experiment: Cytotoxicity against human 1A9 cells; conditions: read-out: ED50 (the source's name); outline: as §1

Structure (SMILES) | EC50 (A-431) | EC50 (HUVEC [1]) | EC50 (KB [2]) | EC50 (HUVEC [3]) | EC50 (KB [4]) | EC50 (A549) | EC50 (HCT-8) | EC50 (PC-3) | EC50 (1A9)
COC1=C(C)C(=O)/C(=C(O)/C=C/c2cc(C)cc(C)c2)C(=O)C1(C)C | 4 µg/mL (≈ 11.8 µM) | < 4 µg/mL | 3.1 µg/mL (≈ 9.11 µM) | 2.5 µg/mL (≈ 7.34 µM) | 1.6 µg/mL (≈ 4.7 µM) | 4.3 µg/mL (≈ 12.6 µM) | 2.9 µg/mL (≈ 8.52 µM) | 8.8 µg/mL (≈ 25.9 µM) | –
COC1=C(C)C(=O)/C(=C(O)/C=C/c2ccc(F)cc2)C(=O)C1(C)C | 4.1 µg/mL (≈ 12.4 µM) | < 4 µg/mL | 3.7 µg/mL (≈ 11.2 µM) | 2 µg/mL (≈ 6.05 µM) | 2.7 µg/mL (≈ 8.17 µM) | 3.3 µg/mL (≈ 9.99 µM) | 3.6 µg/mL (≈ 10.9 µM) | 7.2 µg/mL (≈ 21.8 µM) | –
CCC1=C(OC)C(CC)(CC)C(=O)C(C(=O)/C=C/c2ccccc2)=C1O | 5.4 µg/mL (≈ 15.2 µM) | – | 2.8 µg/mL (≈ 7.9 µM) | – | 1.2 µg/mL (≈ 3.39 µM) | 3.4 µg/mL (≈ 9.59 µM) | 2.8 µg/mL (≈ 7.9 µM) | 7.7 µg/mL (≈ 21.7 µM) | 2.1 µg/mL (≈ 5.92 µM)
CCc1ccc(/C=C/C(O)=C2/C(=O)C(C)=C(OC)C(C)(C)C2=O)cc1 | 12 µg/mL (≈ 35.3 µM) | – | 6.9 µg/mL (≈ 20.3 µM) | – | 1.9 µg/mL (≈ 5.58 µM) | 6.1 µg/mL (≈ 17.9 µM) | 10.5 µg/mL (≈ 30.8 µM) | 15.1 µg/mL (≈ 44.4 µM) | 5.3 µg/mL (≈ 15.6 µM)
COC1=C(C)C(=O)/C(=C(O)/C=C/c2nccs2)C(=O)C1(C)C | 6 µg/mL (≈ 18.8 µM) | < 4 µg/mL | 4.3 µg/mL (≈ 13.5 µM) | 1.6 µg/mL (≈ 5.01 µM) | 3 µg/mL (≈ 9.39 µM) | 3.5 µg/mL (≈ 11 µM) | 5.1 µg/mL (≈ 16 µM) | 10.8 µg/mL (≈ 33.8 µM) | 3.5 µg/mL (≈ 11 µM)
CCCC1=C(OC)C(CCC)(CCC)C(=O)/C(=C(O)\C=C\c2ccccc2)C1=O | 1.9 µg/mL (≈ 4.79 µM) | – | 0.6 µg/mL (≈ 1.51 µM) | – | 0.8 µg/mL (≈ 2.02 µM) | 1.4 µg/mL (≈ 3.53 µM) | 1.4 µg/mL (≈ 3.53 µM) | 3.3 µg/mL (≈ 8.32 µM) | 1.5 µg/mL (≈ 3.78 µM)
CCC1=C(OC)C(CC)(CC)C(=O)C(C(=O)/C=C/c2ccc(C)cc2)=C1O | 10.3 µg/mL (≈ 28 µM) | – | 3 µg/mL (≈ 8.14 µM) | – | 1 µg/mL (≈ 2.71 µM) | 4.6 µg/mL (≈ 12.5 µM) | 9.4 µg/mL (≈ 25.5 µM) | 15 µg/mL (≈ 40.7 µM) | 4.3 µg/mL (≈ 11.7 µM)
CC1(C)C(=O)C(C(=O)/C=C/c2ccccc2)=C(O)C(C)(C)C1=O | 10.5 µg/mL (≈ 33.6 µM) | < 4 µg/mL | 7.3 µg/mL (≈ 23.4 µM) | 2 µg/mL (≈ 6.4 µM) | 3.8 µg/mL (≈ 12.2 µM) | > 5 µg/mL | 5 µg/mL (≈ 16 µM) | 11.1 µg/mL (≈ 35.5 µM) | 4.6 µg/mL (≈ 14.7 µM)
COC1=C(C)C(=O)/C(=C(O)/C=C/c2cccc3ccccc23)C(=O)C1(C)C | 4.1 µg/mL (≈ 11.3 µM) | < 4 µg/mL | 2.8 µg/mL (≈ 7.73 µM) | 1.8 µg/mL (≈ 4.97 µM) | 1.3 µg/mL (≈ 3.59 µM) | 3.6 µg/mL (≈ 9.93 µM) | 2.3 µg/mL (≈ 6.35 µM) | 9 µg/mL (≈ 24.8 µM) | –
COC1=C(C)C(=O)/C(=C(O)/C=C/c2ccc(O)cc2)C(=O)C1(C)C | 14.9 µg/mL (≈ 45.4 µM) | < 4 µg/mL | 3.8 µg/mL (≈ 11.6 µM) | 4 µg/mL (≈ 12.2 µM) | 3.8 µg/mL (≈ 11.6 µM) | 3.1 µg/mL (≈ 9.44 µM) | 14.8 µg/mL (≈ 45.1 µM) | > 20 µg/mL | 2.9 µg/mL (≈ 8.83 µM)
C=Cc1ccccc1/C=C/C(O)=C1/C(=O)C(C)=C(OC)C(C)(C)C1=O | 2.6 µg/mL (≈ 7.68 µM) | 1.1 µg/mL (≈ 3.25 µM) | 1.9 µg/mL (≈ 5.61 µM) | 1.1 µg/mL (≈ 3.25 µM) | 1.1 µg/mL (≈ 3.25 µM) | 2.2 µg/mL (≈ 6.5 µM) | 2.1 µg/mL (≈ 6.21 µM) | 4.6 µg/mL (≈ 13.6 µM) | –
CCC1=C(OC)C(CC)(CC)C(=O)C(C(=O)/C=C/c2ccc(CC)cc2)=C1O | 9.8 µg/mL (≈ 25.6 µM) | – | 3.6 µg/mL (≈ 9.41 µM) | – | 2.6 µg/mL (≈ 6.8 µM) | 3.8 µg/mL (≈ 9.93 µM) | 8.5 µg/mL (≈ 22.2 µM) | 15 µg/mL (≈ 39.2 µM) | 3.8 µg/mL (≈ 9.93 µM)
COC1=C(C)C(=O)/C(=C(O)/C=C/c2ccco2)C(=O)C1(C)C | 14.7 µg/mL (≈ 48.6 µM) | < 4 µg/mL | 9.9 µg/mL (≈ 32.7 µM) | 2.4 µg/mL (≈ 7.94 µM) | 8.8 µg/mL (≈ 29.1 µM) | 10 µg/mL (≈ 33.1 µM) | 17.5 µg/mL (≈ 57.9 µM) | 20.6 µg/mL (≈ 68.1 µM) | 7.9 µg/mL (≈ 26.1 µM)
